# Experimental data published in ChEMBL document CHEMBL3286316, “Cinnamic anilides as new mitochondrial permeability transition pore inhibitors endowed with ischemia-reperfusion injury protective effect in vivo” (J Med Chem, 2014).
# Calls of active or inactive are those of the source. The calls are words filed in the database; no cut-off is given here.
# Legend:
# [1] = system: Oryctolagus cuniculus; assay: Cardioprotective effect in New Zealand rabbit ischemia/reperfusion-induced left anterior descending coronary artery ligation myocardial infarction model assessed as ratio of area at risk to infarct area at 10 mg/kg, iv administered as bolus dose 5 min prior to reperfusion (reference value: 57.3%); assay type: functional, Myocardium
# [2] = system: Rattus norvegicus; assay: Toxicity in WI(Glx/BRL/Han)IGS rat assessed as body temperature at 30 mg/kg, iv; assay type: organism-based; set-up: dose 30 mg/kg, route intravenous; conditions: in vivo
# Outline: (§1)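 Conscious female rats implanted with telemetry, given a single iv dose up to 30 mg/kg. Heart rate, systolic, diastolic and mean blood pressure, and body temperature recorded from at least 1 h before to about 24 h after dosing.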
# [3] = system: Mus musculus; assay: Increase in calcium retention capacity in C57/bl6 mouse heart mitochondria at 15 mg/kg, iv measured after 5 mins by fluorimetry (reference value: 69.8 uM); assay type: functional
# Outline: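 Mice dosed 15 mg/kg iv in the tail vein. Hearts taken 5 min later and mitochondria isolated in sucrose/Tris/EGTA/0.1% BSA buffer. CRC measured with Calcium Green 5N under CaCl2 pulses added every minute at 25 °C until mPTP opening. Value is absolute calcium retained; vehicle DMSO, n = 16 vehicle, n = 6 treated.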
# [4] = system: Rattus norvegicus; assay: Toxicity in WI(Glx/BRL/Han)IGS rat assessed as systolic blood pressure at 30 mg/kg, iv; assay type: organism-based, Artery; set-up: dose 30 mg/kg, route intravenous; conditions: in vivo; outline: as §1
# [5] = system: Rattus norvegicus; assay: Toxicity in WI(Glx/BRL/Han)IGS rat assessed as heart rate at 30 mg/kg, iv; assay type: organism-based; set-up: dose 30 mg/kg, route intravenous; conditions: in vivo; outline: as §1
# [6] = Half life in New Zealand rabbit myocardial infarction model plasma at 5 mg/kg, iv administered as bolus dose by LC/MS analysis; assay type: ADME, organism-based, Oryctolagus cuniculus; set-up: dose 5 mg/kg, route intravenous
# Outline: (§2)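 Satellite rabbits (n = 5) given the same 5 mg/kg iv bolus. Jugular blood taken into K2EDTA predose and at 5, 15, 30, 60 and 240 min post reperfusion. Plasma precipitated with ACN/H3PO4 and analysed by UPLC-MS/MS, ESI(+), MRM mode. Eight-point calibration 2.5–1000 ng/mL, LLOQ 2.5 ng/mL. Half-life by noncompartmental analysis.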
# [7] = system: Oryctolagus cuniculus; assay: Cardioprotective effect in New Zealand rabbit ischemia/reperfusion-induced left anterior descending coronary artery ligation myocardial infarction model assessed as ratio of area at risk to infarct area at 5 mg/kg, iv administered as bolus dose 5 min prior to reperfusion (reference value: 57.3%); assay type: functional, Myocardium
# [8] = species on record: Mus musculus; assay: Inhibition of calcium-induced mPTP opening in C57/bl6 mouse liver mitochondria assessed as increase in calcium retention capacity in presence of cyclosporine A by fluorimetry
# Outline: (§3)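 Male C57/bl6 liver mitochondria (0.5 mg/mL) in KCl/MOPS buffer with glutamate/malate, pH 7.4, containing 1 μM Calcium Green 5N. Compound added just before the start. CaCl2 pulses added every minute at 25 °C; extramitochondrial fluorescence (ex 505/em 535 nm) followed until mPTP opening. Dose series 0.1–5.0 μM, or given in combination with CsA; mean of three experiments.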
# [9] = Plasma concentration in New Zealand rabbit myocardial infarction model at 5 mg/kg, iv administered as bolus dose after 240 mins by LC/MS analysis; assay type: ADME, organism-based, Oryctolagus cuniculus; set-up: dose 5 mg/kg, route intravenous; outline: as §2
# [10] = target: Voltage-gated inwardly rectifying potassium channel KCNH2 (Homo sapiens, UniProt Q12809); assay: Displacement of [3H]-astemizole from human hERG expressed in HEK293 cells at 30 uM by liquid scintillation counting; assay type: cell-based; conditions: hek293, 30 µM
# [11] = Plasma concentration in New Zealand rabbit myocardial infarction model at 5 mg/kg, iv administered as bolus dose after 5 mins by LC/MS analysis; assay type: ADME, organism-based, Oryctolagus cuniculus; set-up: dose 5 mg/kg, route intravenous; outline: as §2
# [12] = species on record: Mus musculus; assay: Inhibition of calcium-induced mPTP opening in C57/bl6 mouse heart mitochondria assessed as increase in calcium retention capacity at 5 uM after 2 mins by fluorimetry (reference value: 80 uM)
# Outline: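 Excised mouse hearts on a Langendorff apparatus, perfused 2 min with Krebs-type buffer, then 2 min with 5 μM compound in 0.1% DMSO or 0.1% DMSO alone. Hearts iced, mitochondria isolated, CRC measured with Calcium Green 5N and repeated CaCl2 pulses at 25 °C. Value is absolute calcium retained; n = 6 per group.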
# [13] = system: Rattus norvegicus; assay: Toxicity in WI(Glx/BRL/Han)IGS rat assessed as diastolic blood pressure at 30 mg/kg, iv; assay type: organism-based, Artery; set-up: dose 30 mg/kg, route intravenous; conditions: in vivo; outline: as §1
# [14] = species on record: Mus musculus; assay: Inhibition of calcium-induced mPTP opening in C57/bl6 mouse liver mitochondria assessed as increase in calcium retention capacity at 0.1 to 5 uM by fluorimetry; outline: as §3
# [15] = target: Sodium-dependent noradrenaline transporter (Homo sapiens) (UniProt P23975); assay: Displacement of antagonist radioligand from human NET at 10 uM
# Outline: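 Single 10 μM concentration tested in a receptor/enzyme diversity panel, read as displacement of a target-specific radioligand.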
# [16] = species on record: Mus musculus; assay: Inhibition of menadione-induced mPTP opening in C57/bl6 mouse liver mitochondria assessed as reduction in mitochondrial swelling at 1 uM by spectrophotometry
# Outline: (§4)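 Male C57/bl6 liver mitochondria at 0.5 mg/mL final in KCl/MOPS/phosphate buffer with glutamate/malate, pH 7.4; compound at 1 μM added before the mitochondria. Swelling followed as the fall in A540, read every 9 s for 10 min. Inducers: CaCl2 150 μM, FCCP 50 nM, menadione 100 μM, diamide 300 μM.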
# [17] = species on record: Mus musculus; assay: Inhibition of Cacl2-induced mPTP opening in C57/bl6 mouse liver mitochondria assessed as reduction in mitochondrial swelling at 1 uM by spectrophotometry; outline: as §4
# [18] = species on record: Mus musculus; assay: Inhibition of diamide-induced mPTP opening in C57/bl6 mouse liver mitochondria assessed as reduction in mitochondrial swelling at 1 uM by spectrophotometry; outline: as §4
# [19] = species on record: Mus musculus; assay: Inhibition of FCCP-induced mPTP opening in C57/bl6 mouse liver mitochondria assessed as reduction in mitochondrial swelling at 1 uM by spectrophotometry; outline: as §4
# Sequence of Voltage-gated inwardly rectifying potassium channel KCNH2 (Q12809 whole entry): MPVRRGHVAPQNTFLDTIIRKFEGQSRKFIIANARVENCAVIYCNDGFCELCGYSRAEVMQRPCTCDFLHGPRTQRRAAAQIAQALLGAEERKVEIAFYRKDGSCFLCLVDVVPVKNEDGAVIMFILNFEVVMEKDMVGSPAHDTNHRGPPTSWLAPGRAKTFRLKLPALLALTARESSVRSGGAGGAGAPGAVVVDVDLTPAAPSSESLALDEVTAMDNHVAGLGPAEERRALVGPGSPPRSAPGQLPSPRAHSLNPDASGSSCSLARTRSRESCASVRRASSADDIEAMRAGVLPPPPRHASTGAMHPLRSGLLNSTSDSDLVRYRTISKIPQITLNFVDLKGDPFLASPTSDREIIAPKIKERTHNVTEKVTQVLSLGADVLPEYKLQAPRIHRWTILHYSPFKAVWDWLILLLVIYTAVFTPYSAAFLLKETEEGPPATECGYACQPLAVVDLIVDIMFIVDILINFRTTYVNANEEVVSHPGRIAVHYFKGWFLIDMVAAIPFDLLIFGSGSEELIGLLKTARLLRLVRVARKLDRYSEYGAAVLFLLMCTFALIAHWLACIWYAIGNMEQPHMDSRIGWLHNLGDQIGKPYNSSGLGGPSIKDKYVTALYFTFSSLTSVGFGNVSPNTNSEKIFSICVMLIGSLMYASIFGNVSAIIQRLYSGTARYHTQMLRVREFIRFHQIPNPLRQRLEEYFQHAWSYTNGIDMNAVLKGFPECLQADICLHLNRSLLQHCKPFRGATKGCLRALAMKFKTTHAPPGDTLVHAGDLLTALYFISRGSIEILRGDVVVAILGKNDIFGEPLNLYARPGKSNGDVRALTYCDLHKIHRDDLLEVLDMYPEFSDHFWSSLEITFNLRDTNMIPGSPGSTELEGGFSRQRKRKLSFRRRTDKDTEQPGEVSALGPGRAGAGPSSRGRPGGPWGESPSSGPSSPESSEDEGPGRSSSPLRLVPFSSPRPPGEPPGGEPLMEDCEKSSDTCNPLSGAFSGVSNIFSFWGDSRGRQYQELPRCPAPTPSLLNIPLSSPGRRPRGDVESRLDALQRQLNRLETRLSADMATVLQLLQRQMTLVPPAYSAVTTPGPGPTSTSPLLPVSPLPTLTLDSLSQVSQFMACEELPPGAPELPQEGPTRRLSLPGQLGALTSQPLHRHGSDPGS
# Sequence of Sodium-dependent noradrenaline transporter (Homo sapiens) (P23975 whole entry): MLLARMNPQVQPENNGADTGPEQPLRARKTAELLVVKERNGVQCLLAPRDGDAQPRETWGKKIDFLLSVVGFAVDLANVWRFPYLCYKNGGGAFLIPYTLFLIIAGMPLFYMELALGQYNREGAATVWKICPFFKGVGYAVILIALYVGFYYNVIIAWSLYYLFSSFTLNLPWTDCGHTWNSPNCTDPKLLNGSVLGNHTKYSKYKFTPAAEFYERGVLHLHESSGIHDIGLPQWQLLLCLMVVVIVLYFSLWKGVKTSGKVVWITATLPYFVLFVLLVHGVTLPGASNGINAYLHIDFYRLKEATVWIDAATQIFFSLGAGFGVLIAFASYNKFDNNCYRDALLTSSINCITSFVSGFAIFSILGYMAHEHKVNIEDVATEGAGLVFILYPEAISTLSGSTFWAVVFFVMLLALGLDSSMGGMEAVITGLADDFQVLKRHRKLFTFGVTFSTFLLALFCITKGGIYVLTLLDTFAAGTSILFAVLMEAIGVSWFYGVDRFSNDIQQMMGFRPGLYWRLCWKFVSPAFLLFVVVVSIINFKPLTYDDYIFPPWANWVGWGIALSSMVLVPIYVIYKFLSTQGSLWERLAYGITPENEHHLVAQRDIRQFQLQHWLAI
structure (smiles),measurement,setting,value
C/C=C/C[C@@H](C)[C@@H](O)[C@H]1C(=O)N[C@@H](CC)C(=O)N(C)CC(=O)N(C)[C@@H](CC(C)C)C(=O)N[C@@H](C(C)C)C(=O)N(C)[C@@H](CC(C)C)C(=O)N[C@@H](C)C(=O)N[C@H](C)C(=O)N(C)[C@@H](CC(C)C)C(=O)N(C)[C@@H](CC(C)C)C(=O)N(C)[C@@H](C(C)C)C(=O)N1C [CYCLOSPORINE],Activity,[1],32.6%
O=C(/C=C/c1ccc(F)c(O)c1)Nc1cccc2ccccc12,Activity,[2],Non-toxic
same,Activity,[3],108.4 µM
same,Activity,[4],Non-toxic
same,Activity,[5],Non-toxic
same,half-life,[6],30 min
same,Activity,[7],30.9%
same,inhibition,[8],Active
same,concentration at 4 h,[9],20 nM
same,Activity,[10],Not Active
same,concentration at 5 min,[11],4800 nM
same,INH,[12],125 µM
same,Activity,[13],Non-toxic
same,inhibition,[14],Dose-dependent effect
COc1ccc(/C=C/C(=O)Nc2cccc(Cl)c2)cc1O,inhibition,[15],> 50%
same,inhibition,[16],Active
same,inhibition,[17],Active
same,inhibition,[18],Active
same,inhibition,[19],Active
